Screening data (PubChem BioAssay)
An excerpt weighted towards active compounds, which were near 2.3% of everything screened.
TRPC6 activator: activates the mouse TRPC6 cation channel; 310,000 compounds, 0.13% hits; HEK293-TRPC6 membrane potential dye fluorescence; hits give high values; Q61143; B-score at 10 µM;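 active means B-score of the integrated fluorescence ratio above library mean plus 3 SD, and starting fluorescence ratio within library mean plus 5 SD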;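 further: higher score means more depolarization so channel activation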
TRPC4 inh: inhibitors of mouse TRPC4 channel. Q9QUQ5. 300,000 compounds, 0.39% hits. B-score at 10 µM. HEK293 TRPC4beta/mu-opioid, DAMGO-evoked Fluo4 calcium flux; hits give low values;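 active means B-score over 3 SD under the library average, no early fluorescence shift, positive overall ratio signal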
Target sequence (Q9QUQ5 whole entry, looked up): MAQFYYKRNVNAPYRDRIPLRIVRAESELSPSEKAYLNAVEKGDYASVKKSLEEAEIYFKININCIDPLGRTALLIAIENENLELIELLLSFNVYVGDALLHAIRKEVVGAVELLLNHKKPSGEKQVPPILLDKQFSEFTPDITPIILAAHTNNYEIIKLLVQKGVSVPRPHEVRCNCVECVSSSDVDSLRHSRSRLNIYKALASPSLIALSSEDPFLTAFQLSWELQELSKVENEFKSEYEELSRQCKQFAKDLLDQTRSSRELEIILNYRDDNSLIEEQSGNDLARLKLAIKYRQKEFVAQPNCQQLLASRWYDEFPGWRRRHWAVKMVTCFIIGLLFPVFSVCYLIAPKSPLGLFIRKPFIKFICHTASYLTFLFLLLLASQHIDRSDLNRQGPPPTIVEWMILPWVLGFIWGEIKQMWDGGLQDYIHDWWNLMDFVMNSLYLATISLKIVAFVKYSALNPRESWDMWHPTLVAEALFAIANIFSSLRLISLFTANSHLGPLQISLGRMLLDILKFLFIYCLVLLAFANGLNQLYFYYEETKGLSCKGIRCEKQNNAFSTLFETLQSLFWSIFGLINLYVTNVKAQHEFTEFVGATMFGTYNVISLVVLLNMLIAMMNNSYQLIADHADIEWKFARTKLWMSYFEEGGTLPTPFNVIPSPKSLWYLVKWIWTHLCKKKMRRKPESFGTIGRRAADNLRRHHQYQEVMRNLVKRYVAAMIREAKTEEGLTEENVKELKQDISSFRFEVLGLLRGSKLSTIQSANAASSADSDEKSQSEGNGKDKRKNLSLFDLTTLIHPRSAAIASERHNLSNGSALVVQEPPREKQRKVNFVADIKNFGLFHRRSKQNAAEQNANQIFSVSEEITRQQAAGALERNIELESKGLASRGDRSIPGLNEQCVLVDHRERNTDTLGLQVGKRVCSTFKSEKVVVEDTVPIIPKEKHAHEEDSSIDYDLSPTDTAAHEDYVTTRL
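Material: HEK293 cells with stable TRPC4beta plus mu-opioid receptor expression / Probe or stimulus: DAMGO in two steps, submaximal then maximal / Compound: single concentration per test compound / Technique: kinetic Fluo4 fluorescence imaging of calcium influx / Read-out: per-well B score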
TRPC4 act: TRPC4 (mouse) channel activation | Q9QUQ5 | HEK293 TRPC4beta/mu-opioid, Fluo4 calcium fluorescence; hits give high values | B-score at 10 µM | 310,000 compounds, 0.49% hits | AID 2237;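 active means B-score above 5 SD of library B-scores, and initial fluorescence ratio not above library mean plus 5 SD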;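 further: positive B-score marks a calcium rise read as TRPC4 activation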
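Material: TRPC4beta and mu-opioid receptor HEK293 stable cells | Incubation: 45 min room-temperature Fluo4 loading, 110 s read | Detection: Kinetic Fluo4 calcium fluorescence | Measure: Integrated baseline-normalised fluorescence ratio, converted to per-well B score | Benchmarks: Low control buffer alone, high control maximal DAMGO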
TRPC6 inh: mouse TRPC6 channel inhibition. Q61143. HEK293-TRPC6, membrane potential dye, ACh-evoked depolarization; hits give low values. B-score at 10 µM. 310,000 compounds, 1.1% hits;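 active means B-score under library mean minus 3 SD, initial fluorescence not abnormally high, positive integrated signal ratio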;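 further: B-score derived from integrated fluorescence ratio over the kinetic read; more negative B-score means stronger inhibition of depolarization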
TRPC4 PAM: TRPC4 (mouse) allosteric potentiation; 310,000 compounds, 0.42% hits; B-score at 10 µM; Q9QUQ5; HEK293 TRPC4beta/mu-opioid, DAMGO EC20, Fluo-4 Ca2+ flux; hits give high values;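 active means B-score of calcium response area above 5 SD of library B-scores, with initial fluorescence ratio within 5 SD of library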;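 further: B-score of integrated fluorescence ratio over time as area under calcium response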
TRPC4 sel inh 2: second check of whether TRPC6 inhibitors also affect mouse TRPC4. AID 2776. 920 compounds, 42% hits. inhibition, % at 10 µM. HEK293 TRPC4/MOR, membrane potential dye fluorescence; channel activated by saturating DAMGO dose. shares compounds with TRPC6 inh;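 active means compounds whose fluorescence signal differed from control wells by over 3 SD, either direction, in both duplicate plates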
TRPC4 spec: mouse TRPC4 off-target activity of TRPC6 inhibitors. shares compounds with TRPC6 inh. HEK293 TRPC4/mu-opioid, membrane potential fluorescence. activity change, negative = inhibition, % at 10 µM. 920 compounds, 61% hits. AID 2777;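 active means rise or fall in signal beyond 3 SD of buffer-only wells in both replicate plates, either sign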;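 further: integrated kinetic ratio of fluorescence range over baseline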
HEK293 MPD ctr 2-1: parental HEK293 nonspecific activity of TRPC6 inhibitors, second screen; shares compounds with TRPC6 inh; parental HEK293 membrane potential dye fluorescence; maximal acetylcholine challenge after compound addition; signal change vs control, % at 10 µM; 920 compounds, 31% hits; AID 2779;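 active means membrane potential signal moving either way by over 3 SD of the maximum-effect control, in both duplicate plates, meaning non-specific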
HEK293 MPD ctr-1: checks TRPC6 inhibitor effects in parental HEK293 cells; shares compounds with TRPC6 inh; parental HEK293 membrane potential dye fluorescence; membrane potential signal change, % at 10 µM; 920 compounds, 60% hits;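 active means membrane potential signal shifting up or down by more than 3 SD of buffer-only wells, on both duplicate plates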
HEK293 MPD ctr-2: counter-screen for TRPC6 modulators: effect in parental HEK293 cells; shares compounds with TRPC6 inh; AID 488924; 2,400 compounds, 51% hits; membrane potential dye fluorescence; membrane potential signal change, % at 10 µM;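 active means membrane potential signal moves up or down beyond 5 SD from buffer-only wells, on both duplicate plates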
HEK293 MPD ctr 2-2: second check of TRPC6 modulator effects in parental HEK293 cells; shares compounds with TRPC6 inh; membrane potential dye fluorescence; after compound, maximal acetylcholine stimulation; inhibition, % at 10 µM; 2,400 compounds, 14% hits; AID 488926;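 active means membrane potential signal drops by more than 5 SD from the mean control signal, in both duplicate plates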;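 further: plate controls were acetylcholine ECmax control wells for no effect and buffer only wells for full effect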
TRPC4 ctr mod: tests whether TRPC6 modulators also affect mouse TRPC4. shares compounds with TRPC6 inh. HEK293 TRPC4/mu-opioid, membrane potential fluorescence. percent change from control (negative = decrease, positive = increase), % at 10 µM. 2,400 compounds, 69% hits. AID 488927;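 active means membrane potential signal moved up or down beyond 5 SD of buffer control wells, in both duplicate plates, actives on both sides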;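 further: plate controls were assay buffer wells for no effect and DAMGO maximal-effect wells for full effect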
TRPC4 ctr inh 2: second check of whether TRPC6 modulators also affect mouse TRPC4; shares compounds with TRPC6 inh; HEK293 TRPC4/mu-opioid, membrane potential dye fluorescence; stimulated with maximal-effect DAMGO; inhibition, % at 10 µM; 2,400 compounds, 55% hits; AID 488928;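 active means drop in membrane potential signal beyond 5 SD of the control wells in both duplicate plates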;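 further: TRPC4 counter screen for TRPC6 hits run under conditions tuned for TRPC6 not TRPC4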
TRPC6 inh conf: mouse TRPC6 inhibitor confirmation; shares compounds with TRPC6 inh; HEK293-TRPC6, membrane potential dye, ACh-evoked depolarization; inhibition, % at 10 µM; 3,300 compounds, 43% hits; AID 488960;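 active means fluorescence ratio falls more than 5 SD below the full-stimulation control mean, in both duplicate runs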;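 further: integrated fluorescence ratio of peak minus minimum over baseline after agonist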
TRPC6 act conf: mouse TRPC6 activator confirmation. 2,800 compounds, 11% hits. shares compounds with TRPC6 inh. HEK293-TRPC6 membrane potential dye fluorescence, FDSS. activation, % at 10 µM. AID 488961;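 active means ratio signal rise beyond 5 SD above unstimulated control wells' mean, seen in both duplicate runs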;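 further: plate controls were buffer EC0 wells for no effect and acetylcholine ECmax response for full effect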
Numbers without * were called inactive; i = inactive; · = not tested or not shown.

SMILES | TRPC6 activator | TRPC4 inh | TRPC4 act | TRPC6 inh | TRPC4 PAM | HEK293 MPD ctr-2 | HEK293 MPD ctr 2-2 | TRPC4 ctr mod | TRPC4 ctr inh 2 | TRPC6 inh conf | TRPC6 act conf | others
C/C(=N\Nc1nc2ccccc2[nH]1)c1ccc(C)o1 | i | i | i | -6.04* | i | -139.5%* | 59.5%* | -26.5%* | 79.5%* | 75.5%* | i
NC(=O)CSc1nc2ccccc2c(=O)n1CCc1ccccc1 | i | i | i | i | i | · | · | · | · | · | ·
CCC(CC)C(=O)N1N=C(c2ccc(NS(C)(=O)=O)cc2)CC1c1ccc(C)cc1 (centres undefined) | i | i | i | i | i | · | · | · | · | · | ·
CS(=O)(=O)Nc1cccc(C(=O)OCCCOc2ccc(F)cc2)c1 | i | i | i | i | i | · | · | · | · | · | ·
O=C1c2ccccc2C(=O)c2c(Nc3ccc(CCO)cc3)ccc(O)c21 | i | i | i | -5.24* | i | i | i | -9.0%* | 41.5%* | i | i
CCN(CC)CCC/C(=N\O)C(O)(c1ccccc1)c1ccccc1 | i | i | i | -9.44* | i | · | · | · | · | 88.1%* | i | TRPC4 sel inh 2=i;TRPC4 spec=0.0%*;HEK293 MPD ctr 2-1=-37.0%*;HEK293 MPD ctr-1=i
Cc1cccc(NS(=O)(=O)c2cccc(C(=O)N3CCN(c4ccccn4)CC3)c2)c1 | i | i | i | -10.5* | i | · | · | · | · | 78.7%* | · | TRPC4 sel inh 2=i;TRPC4 spec=2.7%*;HEK293 MPD ctr 2-1=220.5%*;HEK293 MPD ctr-1=1.3%*
CCOc1cc(/C=C2\N=C(SC)SC2=O)cc([N+](=O)[O-])c1OC(C)=O | i | i | i | -5.09* | i | i | i | i | 39.0%* | i | i
CC(=O)c1ccc(NC(=O)CCC(=O)N2CC(C)Oc3ccc(C)cc32)cc1 (centres undefined) | i | i | i | i | i | · | · | · | · | · | ·
O=C(c1ccc(Cl)cc1)[C@@H]1[C@@H]2C(=O)N(c3cccc4ccccc34)C(=O)[C@@H]2C2c3ccccc3C=NN21 (some centres undefined) | i | i | i | i | i | · | · | · | · | · | ·
Cc1nnc(C)c2c(C)n(C(C)c3ccccc3)c(C)c12 (centres undefined) | i | i | i | i | i | · | · | · | · | · | ·
CN(C)CCNc1nc2sc3c(c2c(=O)n1-c1ccc(F)cc1)CCCCC3 | i | i | i | -5.78* | i | i | i | i | 50.5%* | i | i
COc1cc(OC)c2c(C)cc(=O)oc2c1C(CCN1CCOCC1)c1ccc(N(C)C)cc1 (centres undefined) | i | i | i | -5.3* | i | -141.0%* | i | -28.5%* | 52.0%* | 42.0%* | i
CN1CCN(C(=O)C2CCN(c3ncc(C(F)(F)F)cc3Cl)CC2)CC1 | i | i | i | -5.18* | i | i | i | i | i | i | i
O=C1c2ccccc2S(=O)(=O)c2cc(N3CCc4ccccc4C3)ccc21 | i | i | i | i | i | · | · | · | · | · | ·
CCOc1ccc(Cl)cc1S(=O)(=O)N1CCC(C(=O)NCc2ccncc2)CC1 | i | i | i | i | i | · | · | · | · | · | ·
CCC1CCCCN1CCCNC(=O)c1ccc2c(c1)N(Cc1c(F)cccc1Cl)C(=O)CS2 (centres undefined) | i | i | i | -6.46* | i | i | i | -17.0%* | 82.5%* | 77.5%* | i
O=C(c1cccc(F)c1)N1CCN(c2cccc(C(F)(F)F)c2)CC1 | i | i | i | -6.05* | i | i | i | 15.5%* | i | 77.0%* | ·
Cn1cc(CN2CCC(n3nccc3NC(=O)c3ccccc3Cl)CC2)c2ccccc21 | i | i | i | -5.63* | i | i | i | i | 70.0%* | i | i
COc1ccccc1NC(=O)CN1CCN(c2ccccc2)CC1 | i | i | i | i | i | · | · | · | · | · | ·
COc1ccc(COc2cc(-c3cccc(OC)c3)nc3ccc(N)cc23)cc1 | i | i | i | -8.33* | i | · | · | · | · | i | i | TRPC4 sel inh 2=i;TRPC4 spec=-9.5%*;HEK293 MPD ctr 2-1=i;HEK293 MPD ctr-1=i
CCOC(=O)C1=NN(C(=O)c2ccc(C)cc2)C(O)(c2ccc(Cl)cc2)C1 (centres undefined) | 17.6* | i | 90* | -8.01* | i | 281.0%* | i | 69.5%* | i | i | 180.0%*
CCOC(=O)N1CCN(C(=O)c2cccc(S(=O)(=O)Nc3ccc(Br)cc3)c2)CC1 | i | i | i | -8.97* | i | · | · | · | · | i | · | TRPC4 sel inh 2=i;TRPC4 spec=i;HEK293 MPD ctr 2-1=251.5%*;HEK293 MPD ctr-1=i
CCCc1ccccc1OCCNC(=O)c1cc(=O)n(C)c(=O)n1C | i | i | i | i | i | · | · | · | · | · | ·
c1ccc2c(N3CCCC3)nc(-c3ccncc3)nc2c1 | i | i | i | -7.25* | i | -248.0%* | i | -42.0%* | 35.0%* | 39.0%* | i
CNC(=O)NC(=O)COC(=O)/C=C/c1cccc(Br)c1 | i | i | i | -8.48* | i | · | · | · | · | i | i | TRPC4 sel inh 2=i;TRPC4 spec=i;HEK293 MPD ctr 2-1=i;HEK293 MPD ctr-1=i
CC(=O)c1ccccc1OCC(O)CN1CCN(CCN2C(=O)c3cccc4cccc(c34)C2=O)CC1 (centres undefined) | i | i | i | i | i | · | · | · | · | · | ·
CCCCCOC(=O)c1ccc(NC(=O)c2cccc(NC(=O)c3ccccc3C(=O)O)c2)cc1 | 14* | i | i | i | i | i | i | 15.0%* | i | · | 199.5%*
